CDK5 p35 inh – CDK5/p35 (human) kinase inhibition. 330,000 compounds, 0.01% hits. inhibition, % at 10 µM. Q00535+Q15078. Recombinant CDK5/p35, ADP-Glo luminescence, 60 min. AID 488839;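 active means highest replicate inhibition of at least 50% and at least 75% of replicates reaching 50%; inconclusive means only one of the two criteria met; inactive means both criteria failed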;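 further: plate controls were DMSO neutral control for no effect and GW8510 at 10 µM for full effect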
Target sequence (Q00535 whole entry, looked up): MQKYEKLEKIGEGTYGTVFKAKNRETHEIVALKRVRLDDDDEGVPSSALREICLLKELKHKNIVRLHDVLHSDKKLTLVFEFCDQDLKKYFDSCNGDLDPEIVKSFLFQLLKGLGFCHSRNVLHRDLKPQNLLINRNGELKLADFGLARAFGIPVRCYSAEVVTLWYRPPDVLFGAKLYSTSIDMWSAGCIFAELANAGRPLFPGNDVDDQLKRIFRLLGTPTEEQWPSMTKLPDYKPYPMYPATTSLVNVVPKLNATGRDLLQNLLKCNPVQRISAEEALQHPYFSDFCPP
Target sequence (Q15078 whole entry, looked up): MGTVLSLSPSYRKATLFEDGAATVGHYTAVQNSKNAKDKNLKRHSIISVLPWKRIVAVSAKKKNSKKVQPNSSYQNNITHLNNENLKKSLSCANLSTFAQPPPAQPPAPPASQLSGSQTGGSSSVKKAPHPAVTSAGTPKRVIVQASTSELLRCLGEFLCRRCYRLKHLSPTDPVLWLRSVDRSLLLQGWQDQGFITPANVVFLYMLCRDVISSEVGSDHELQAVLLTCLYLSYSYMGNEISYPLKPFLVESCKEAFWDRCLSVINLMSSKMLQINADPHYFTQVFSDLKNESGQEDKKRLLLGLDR
PAX8 reporter – PAX8 transcriptional activity inhibition; inhibition, % at 12.6 µM; RMG-I TPO-luciferase reporter, SteadyGlo, 24 h; 360,000 compounds, 1.2% hits; AID 652154;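 active means mean replicate inhibition at least 60% with every replicate also reaching 60%; inconclusive means only one of the two criteria is met; inactive means mean below 60% and not all replicates reaching 60%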;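 further: luciferase light reporting Pax8 driven TPO promoter activity; plate controls were median of neutral control wells for no effect and mitoxantrone controls for full effect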
INS-1E GSIS act – primary screen for activators of insulin secretion dependent on glucose, INS-1E cells, GLuc reporter luminescence | activation, % at 16.6 µM | INS-1E GLuc reporter insulin secretion, 2-3 h | 370,000 compounds, 0.61% hits | AID 743287;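 active means lowest replicate activation of at least 40%, so every replicate reaches that level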;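 further: 0% = median of neutral control wells and 100% = median of IBMX positive control wells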
HIV Env fusion – inhibitors of HIV Env-mediated cell fusion. HeLa-JRFL Env/CEM21 cell fusion, luciferase. inhibition, % at 12.3 µM. 360,000 compounds, 1.1% hits;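 active means mean replicate inhibition score of at least 50 and every replicate individually at or above 50; inconclusive means only one of the two criteria met; inactive means mean below 50 and not all replicates reaching 50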;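 further: 0% = plate neutral controls and 100% = maraviroc near 300 nM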
Cneo AK release – Cryptococcus neoformans lysis via adenylate kinase release; C. neoformans lysis, adenylate kinase release luminescence, 4 h; normalised: neutral wells 0, clomiphene wells 100; lysis activity, % at 15 µM; 360,000 compounds, 0.2% hits;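 active means mean lysis activity across replicates of at least 80%, whatever share of replicates individually reach that level; inactive means mean lysis activity below 80%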
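Assay system: Cryptococcus neoformans yeast cells / Dosing: single-point compound dose / Timing: 4 h at 37 °C static, read 1 h later / Measured by: luminescence of released adenylate kinase using an AK detection reagent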
dFosB act – activators of mouse delta FosB homodimer; P13346; purified delta FosB, TAMRA-CDK5 oligo fluorescence polarization; percent of positive-control signal above neutral wells; activation, % at 25 µM; 340,000 compounds, 0.99% hits; AID 493131;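 active means mean activation above about 17%, with every replicate also reaching it, limit read from the data, passing the limit was not always enough; inconclusive means only one of the two conditions met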
An asterisk follows results filed as active; ? = inconclusive; / = no result shown; + = active, no number; ! = not confirmed by another sample; [ ] = dose if it differs, or a comment. A selection: hits, their analogues and other compounds. The true share with any hit is near 2.9%.

SMILES | CDK5 p35 inh | PAX8 reporter | INS-1E GSIS act | HIV Env fusion | Cneo AK release | dFosB act
COc1ccccc1/C=C1\SC(=S)N(CCC(=O)Nc2cccc(O)c2)C1=O | 0 | 16 | 3 | 70* | -1 | 2
Cc1n[nH]c(C)c1CCC(=O)N/N=C/c1c[nH]c2ccccc12 | 1 | 25 | -20 | 3 | 3 | 1
COc1cccc(/C=C2/SC(=S)N(CC(=O)NNC(=O)c3ccccc3O)C2=O)c1 | -1 | 17 | 11 | 11 | -1 | 21*
CN(C)CCCN1C(=O)c2cccc3c([N+](=O)[O-])ccc(c23)C1=O | 5 | 16 | -29 | / | / | 19*
C[C@@H]1CN([C@@H](C)CO)C(=O)Cc2cc(NC(=O)CCC(F)(F)F)ccc2O[C@H]1CN(C)Cc1ccc(-c2ccccc2)cc1 | / | 100* | -13 | 29[16.7 µM] | 2 | /
COc1ccc(NC(=O)N(C)C[C@H]2Oc3c(NS(=O)(=O)c4ccc(C)cc4)cccc3C(=O)N([C@H](C)CO)C[C@H]2C)cc1 | / | -13 | 18 | -2[16.7 µM] | 0 | /
CCCC(=O)NC(c1ccc(C)cc1)c1ccc2cccnc2c1O (configuration not stated) | -2 | / | / | / | 3 | -2
C[C@@H]1CN([C@@H](C)CO)C(=O)c2cc(NS(=O)(=O)c3cn(C)cn3)ccc2O[C@@H](C)CCCCO[C@H]1CN(C)Cc1ccccc1 | / | -15 | 0 | -8[16.7 µM] | -1 | /
COc1ccc(-c2nc(C(=O)O)cs2)cc1OC | -1 | -9 | 71* | 9 | / | 1
COC(=O)C1=C(C)N(Cc2ccccc2)C(=NCc2cccc(C(F)(F)F)c2)N[C@H]1c1cccc(C(F)(F)F)c1 | 1 | / | / | / | 7 | -13
COc1ccc(NC(=O)C2CCC(=O)N2)cc1 (configuration not stated) | 1 | / | / | -26 | 1 | -3
CO[C@@H]1CN(C)C(=O)c2cc(NC(=O)C3CC3)ccc2OC[C@@H](C)N(CC2CC2)C[C@H]1C | / | -1 | -2 | / | 58 | /
CC(C)NC(=O)C1(C)CN(S(C)(=O)=O)CC(=O)N1CCCN1CCOCC1 (configuration not stated) | / | 4 | 44* | -12 | / | /
CN1CC(=O)N2C(c3ccc(Cl)cc3)c3[nH]c4ccccc4c3C[C@H]2C1=O (some centres not stated) | -1 | 103* | -21 | 32 | -2 | 0
COc1ccc(OC2C(=O)N(Cc3ccc(F)cc3)C2c2cc(OC)c(OC)c(OC)c2)cc1 (configuration not stated) | -1 | 4 | 4 | -70 | / | -3
Cc1ccccc1C(=O)Nc1ccccc1-c1nnn(CC(=O)Nc2ccc3c(c2)OCCO3)n1 | 0 | / | / | -97 | -1 | 31*
CO[C@@H]1CN(C)C(=O)c2ccc(NS(=O)(=O)CC(F)(F)F)cc2OC[C@@H](C)N(CC2CCCCC2)C[C@H]1C | / | 2 | -10 | / | 0 | /
COc1cccc(S(=O)(=O)N2C[C@@H](O)COC[C@H]3O[C@H](CC(=O)N4CCN(C)CC4)CC[C@@H]32)c1 | / | -10 | 4 | / | 85* | /
N#C/C(=C\c1c(N2CCCCCC2)nc2ccccn2c1=O)C(N)=O | -1 | -7 | 40* | 3 | 0 | 5
COc1cc(/C=N/N=C(N)N)ccc1OCc1ccccc1Cl | 2 | -8 | 15 | 1 | / | 24*
C#CC(=O)N(c1cc(OC)ccc1OC)C(C(=O)NC1CCCC1)c1cccs1 (configuration not stated) | -1 | / | / | / | 0 | -23
C[C@@H]1CN([C@@H](C)CO)C(=O)c2c(c3ccccc3n2C)-c2ccccc2CO[C@@H]1CN(C)Cc1cccnc1 | / | 2 | 8 | -7[16.7 µM] | 52 | /
CO[C@H]1CC[C@H]2CCN(C)C(=O)[C@@H](C)N(C)C(=O)c3cc(C#N)ccc3OC[C@@H]1O2 | / | -1 | 9 | 8[16.7 µM] | 1 | /
O=S(=O)(N(Cc1ccccc1)[C@@H](CO)Cc1ccccc1)N(Cc1ccccc1)[C@@H](CO)Cc1ccccc1 | 0 | 5 | 3 | 71* | 7 | -15
CC(C)NC(=O)Nc1ccc2c(c1)C(=O)N([C@H](C)CO)C[C@H](C)[C@@H](CN(C)CC1CCCCC1)O2 | / | -10 | 7 | 6[16.7 µM] | 5 | /
SMILES | CDK5 p35 inh | PAX8 reporter | INS-1E GSIS act | HIV Env fusion | Cneo AK release | dFosB act
COc1cc(C2C3=C(COC3=O)OC(C)(C)Oc3cc4c(cc32)OCO4)cc(OC)c1OC (configuration not stated) | 1 | 93* | -8 | 30 | / | -12
COc1ccc(C2c3c(-c4ccccc4O)n[nH]c3C(=O)N2CCc2ccc(OC)c(OC)c2)cc1 (configuration not stated) | -1 | / | -10 | 91* | 4 | -11
CCOC(=O)c1c2c(n(Cc3ccccc3)c1C)C(=O)C(=O)c1ccccc1-2 | 0 | 125* | -33 | 78* | / | -1
COc1ccc(COC(=O)NC2CCN(S(=O)(=O)c3ccc(OC)cc3)CC2)cc1 | 0 | / | / | 56* | -2 | -1
COc1ccc(CCNC(=O)CSc2cccc3cccnc23)cc1OC | 1 | 13 | 41* | 14 | -2 | 0
O=C(C[C@H]1C[C@H]2c3cc(NC(=O)Nc4ccc(C(F)(F)F)cc4)ccc3O[C@H]2[C@H](CO)O1)NCc1cc(F)ccc1F | / | -5 | 8 | 1[16.7 µM] | 26 | /
CCC(C)NC(=O)Cn1c(=O)n(-c2ccccc2)c(=O)c2ccc(C(=O)NCc3ccco3)cc21 (configuration not stated) | -2 | 7 | / | -79 | 2 | 5
COC(=O)CNC(=O)CNC(=O)c1nn(-c2ccc(OC)c(Cl)c2)c(=O)c2ccccc12 | 1 | / | / | 5 | -1 | 3
COc1ccc(-c2nc3c(c(SCC(=O)Nc4cccc(O)c4)n2)Cc2c(CO)cnc(C)c2O3)cc1 | 1 | 88* | 5 | 2 | -2 | -23
COc1ccc(/C=N/NC(=O)COc2ccccc2-c2ccccc2)cc1 | -1 | 74* | -4 | -204 | 3 | -9
Cc1ccccc1OCc1nc2ccccc2c(=O)n1/N=C/c1c[nH]c2ccccc12 | -5 | 2 | -1 | / | 0 | -4

Bioassay records: PubChem, Broad Institute
